This note sets out measurements from ChEMBL document CHEMBL1177741, “Cardiac glycosides from Antiaris toxicaria with potent cardiotonic activity” (J Nat Prod, 2010).

Series [1] is described as follows: Cardiotonic activity in guinea pig right ventricular muscles assessed as maximum positive inotropic effective concentration causing myocardial contraction relative to basal level. It counts as functional, Cavia porcellus, Muscle tissue. In short, it runs like this: (§1)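 Isolated left atrial or right ventricular strips from adult guinea pigs (300–500 g; pentobarbital 25 mg/kg i.p.; heart retrogradely perfused with Tyrode's, pH not stated). Tissue held at 1 g tension, paced at 2 Hz (2 ms pulses, twice threshold), stabilised about 60 min, then given cumulative drug additions. Maximal inotropic effect taken at the concentration just before arrhythmia onset.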

Series [2] can be described thus: Cardiotonic activity in guinea pig left atrial muscles assessed as maximum positive inotropic effective concentration causing myocardial contraction relative to basal level. It counts as functional, Cavia porcellus, Muscle tissue. The procedure, abridged:
as §1

Series [3] in a line: Safety index, ratio of arrhythmogenic concentration to minimum positive inotropic effective concentration causing myocardial contraction in guinea pig right ventricular muscles. It counts as toxicity, tissue-based, Cavia porcellus, Muscle tissue. Conditions: for selectivity ratio: isolated right ventricular muscles. The procedure, abridged:
(§2)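 Paced guinea pig left atrial or right ventricular strips (1 g tension, 2 Hz) received cumulative drug addition. The lowest concentration raising contraction (PIECmin) and the concentration inducing arrhythmia were both recorded. Safety index was calculated as the ratio of the arrhythmogenic concentration to PIECmin.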

The nature of series [4]: Safety index, ratio of arrhythmogenic concentration to minimum positive inotropic effective concentration causing myocardial contraction in guinea pig left atrial muscles. It counts as toxicity, tissue-based, Cavia porcellus, Muscle tissue. Conditions: for selectivity ratio: isolated left atrial muscles. The procedure, abridged: as §2
Series [5] is described as follows: Cardiotonic activity in guinea pig left atrial muscles assessed as minimum positive inotropic effective concentration causing myocardial contraction. It counts as functional, Cavia porcellus, Muscle tissue. In short, it runs like this:
(§3)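 Guinea pig left atrial or right ventricular strips were perfused with Tyrode's solution, held at 1 g tension and paced at 2 Hz (2 ms, twice threshold). After about 60 min stabilisation, drug was added cumulatively. PIECmin was recorded as the lowest concentration that increased myocardial contraction.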

Series [6] in a line: Cardiotonic activity in guinea pig right ventricular muscles assessed as minimum positive inotropic effective concentration causing myocardial contraction. It counts as functional, Cavia porcellus, Muscle tissue. In short, it runs like this:
as §3

For a further series, the species on record is Cavia porcellus. Kind of series: Inhibition of Na(+)/K(+)-ATPase in guinea pig atria by whole cell patch clamp method.

Regarding `C[C@H]1O[C@@H](O[C@H]2CC[C@]3(C)[C@H]4CC[C@]5(C)[C@@H](C6=CC(=O)OC6)CC[C@]5(O)[C@@H]4CC[C@]3(O)C2)[C@H](O)[C@H](O)[C@H]1O` [ANTIAROSIDE A], the Activity amounted to 150% in series [1], 158% in series [2], 0.1 µM in series [5] and 0.083 µM in series [6]. The figures for the selectivity ratio in series [3] and in series [4] were 2 and 4.3, respectively.
As to `C[C@]12CC[C@H]3[C@@H](CC[C@]4(O)C[C@@H](O)CC[C@]34CO)[C@@]1(O)CC[C@@H]2C1=CC(=O)OC1` [STROPHANTHIDOL], the Activity in series [1] was determined as 408%; in series [2], 205%; in series [5], 1.25 µM; in series [6], 0.3 µM. Further, the selectivity ratio in series [3] turned out to be 65; in series [4] it was 6.3.
As for `C[C@@H]1O[C@H](O[C@H]2CC[C@@]3(C=O)[C@H](CC[C@@H]4[C@@H]3CC[C@]3(C)[C@@H](C5=CC(=O)OC5)CC[C@]43O)C2)[C@H](O)[C@H](O)[C@H]1O` [MALAYOSIDE], the Activity in series [1] is 464%; in series [2] it was 660%; in series [5] it was 0.25 µM; in series [6], 0.25 µM. Moreover, in the series listed under Cavia porcellus, the inhibition result was “Dose-dependent effect”. Further, the selectivity ratio was 24 in series [3] and 20 in series [4].
On to `C[C@@H]1O[C@H](O[C@H]2CC[C@@H]3[C@H]4CC[C@]5(C)[C@@H](C6=CC(=O)OC6)CC[C@]5(O)[C@@H]4CC[C@]3(O)C2)[C@H](O)[C@H](O)[C@H]1O` [ANTIAROSIDE I], for which the Activity in series [1] was found to be 1246%; in series [2], 562%; in series [5], 0.83 µM; in series [6] it was 0.67 µM. Besides, the selectivity ratio in series [3] is 10.7; in series [4] it was 6.7.
On to `C[C@@H]1O[C@@H](O[C@H]2CC[C@]3(C=O)[C@H]4CC[C@]5(C)[C@@H](C6=CC(=O)OC6)CC[C@]5(O)[C@@H]4CC[C@]3(O)C2)[C@H](O)[C@H](O)[C@H]1O[C@@H]1O[C@H](CO)[C@@H](O)[C@H](O)[C@H]1O` [CONVALLOSIDE], for which the Activity in series [1] was 292%; in series [2], 443%; in series [5] it was 0.25 µM; in series [6] it was 1 µM. Also, the selectivity ratio in series [3] stood at 9; in series [4], 20.
On to `C[C@@H]1O[C@H](O[C@H]2CC[C@]3(C=O)[C@H]4C[C@@H](O)[C@]5(C)[C@@H](C6=CC(=O)OC6)CC[C@]5(O)[C@@H]4CC[C@]3(O)C2)[C@H](O)[C@H](O)[C@H]1O`, for which the Activity in series [1] was 250%; in series [2], 243%; in series [5], 1 µM; in series [6], 2 µM. Besides, the selectivity ratio is 15 in series [3] and 10 in series [4].
In the case of `CO[C@H]1[C@@H](O[C@H]2CC[C@]3(C=O)[C@H]4CC[C@]5(C)[C@@H](C6=CC(=O)OC6)CC[C@]5(O)[C@@H]4CC[C@]3(O)C2)O[C@H](C)[C@@H](O)[C@H]1O` (stereo in doubt; 20) [STROPHATHOJAVOSIDE], the Activity in series [1] came to 350%; in series [2] it was 225%; in series [5], 0.5 µM; in series [6] it was 0.5 µM. The Ratio in series [3] was determined as 4; in series [4] it was 2.5.
